Data from ChEMBL document CHEMBL3046448, “Design and syntheses of novel phthalazin-1(2H)-one derivatives as acetohydroxyacid synthase inhibitors” (J Agric Food Chem, 2006).

How the values were obtained:
Chenopodium album [1] = assay: Herbicidal activity against Chenopodium album assessed as growth inhibition at 150 g ai/ha applied as post-emergence treatment under green house conditions measured 15 days post compound treatment; assay type: functional; conditions: 360 h, read-out: GI
Summary of the method: (§1)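 Post-emergence spray on pot-grown dicot weeds at the two-leaf stage in a greenhouse. Clay soil: pH 6.5, 1.6% organic matter, 37.3% clay, CEC 12.1 cmol/kg. Formulation: 100 g/L DMF/TW-80 emulsified concentrate, water-diluted to 150 g ai/ha. Untreated and DMF solvent controls. Visual inhibition rating at 15 days: ++ >80%, + 50-80%, − <50%.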

Digitaria sanguinalis [2] = assay: Herbicidal activity against Digitaria sanguinalis (hairy crabgrass) assessed as growth inhibition at 150 g ai/ha applied as pre-emergence treatment 24 hr after weeds seeds sowing under green house conditions measured 15 days post compound treatment; assay type: functional; conditions: read-out: GI
Summary of the method: (§2)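 Pre-emergence spray applied 24 h after sowing weeds in pots in a greenhouse. Clay soil: pH 6.5, 1.6% organic matter, 37.3% clay, CEC 12.1 cmol/kg. Formulation: 100 g/L emulsified concentrate (DMF solvent, TW-80 emulsifier) diluted with water to 150 g ai/ha. Untreated and DMF-treated controls. Growth inhibition judged visually at 15 days: ++ >80%, + 50-80%, − <50%.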

Echinochloa crus-galli [3] = assay: Herbicidal activity against Echinochloa crus-galli (barnyard grass) assessed as growth inhibition at 150 g ai/ha applied as pre-emergence treatment 24 hr after weeds seeds sowing under green house conditions measured 15 days post compound treatment; assay type: functional; conditions: read-out: GI; summary of the method: as §2
Digitaria sanguinalis [4] = assay: Herbicidal activity against Digitaria sanguinalis (hairy crabgrass) assessed as growth inhibition at 150 g ai/ha applied as post-emergence treatment under green house conditions measured 15 days post compound treatment; assay type: functional; conditions: 360 h, read-out: GI
Summary of the method: (§3)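 Monocot weeds grown in pots in a greenhouse and sprayed post-emergence at the one-leaf stage. Clay soil: pH 6.5, 1.6% organic matter, 37.3% clay, CEC 12.1 cmol/kg. Formulation: 100 g/L emulsified concentrate (DMF, TW-80) diluted with water to 150 g ai/ha. Untreated and DMF controls included. Growth inhibition scored visually after 15 days: ++ >80%, + 50-80%, − <50%.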

Echinochloa crus-galli [5] = assay: Herbicidal activity against Echinochloa crus-galli (barnyard grass) assessed as growth inhibition at 150 g ai/ha applied as post-emergence treatment under green house conditions measured 15 days post compound treatment; assay type: functional; conditions: 360 h, read-out: GI; summary of the method: as §3
Amaranthus retroflexus [6] = assay: Herbicidal activity against Amaranthus retroflexus assessed as growth inhibition at 150 g ai/ha applied as pre-emergence treatment 24 hr after weeds seeds sowing under green house conditions measured 15 days post compound treatment; assay type: functional; conditions: read-out: GI; summary of the method: as §2
Amaranthus retroflexus [7] = assay: Herbicidal activity against Amaranthus retroflexus assessed as growth inhibition at 150 g ai/ha applied as post-emergence treatment under green house conditions measured 15 days post compound treatment; assay type: functional; conditions: 360 h, read-out: GI; summary of the method: as §1
Chenopodium album [8] = assay: Herbicidal activity against Chenopodium album assessed as growth inhibition at 150 g ai/ha applied as pre-emergence treatment 24 hr after weeds seeds sowing under green house conditions measured 15 days post compound treatment; assay type: functional; conditions: read-out: GI; summary of the method: as §2
Setaria viridis [9] = assay: Herbicidal activity against Setaria viridis (green foxtail) assessed as growth inhibition at 150 g ai/ha applied as pre-emergence treatment 24 hr after weeds seeds sowing under green house conditions measured 15 days post compound treatment; assay type: functional; conditions: read-out: GI; summary of the method: as §2
Brassica juncea [10] = assay: Herbicidal activity against Brassica juncea assessed as growth inhibition at 150 g ai/ha applied as pre-emergence treatment 24 hr after weeds seeds sowing under green house conditions measured 15 days post compound treatment; assay type: functional; conditions: read-out: GI; summary of the method: as §2
[11] = target: T1, Acetolactate synthase, chloroplastic (Arabidopsis thaliana, UniProt P17597); assay: Inhibition of wild type Arabidopsis thaliana acetohydroxyacid synthase
T1 sequence (P17597 whole entry): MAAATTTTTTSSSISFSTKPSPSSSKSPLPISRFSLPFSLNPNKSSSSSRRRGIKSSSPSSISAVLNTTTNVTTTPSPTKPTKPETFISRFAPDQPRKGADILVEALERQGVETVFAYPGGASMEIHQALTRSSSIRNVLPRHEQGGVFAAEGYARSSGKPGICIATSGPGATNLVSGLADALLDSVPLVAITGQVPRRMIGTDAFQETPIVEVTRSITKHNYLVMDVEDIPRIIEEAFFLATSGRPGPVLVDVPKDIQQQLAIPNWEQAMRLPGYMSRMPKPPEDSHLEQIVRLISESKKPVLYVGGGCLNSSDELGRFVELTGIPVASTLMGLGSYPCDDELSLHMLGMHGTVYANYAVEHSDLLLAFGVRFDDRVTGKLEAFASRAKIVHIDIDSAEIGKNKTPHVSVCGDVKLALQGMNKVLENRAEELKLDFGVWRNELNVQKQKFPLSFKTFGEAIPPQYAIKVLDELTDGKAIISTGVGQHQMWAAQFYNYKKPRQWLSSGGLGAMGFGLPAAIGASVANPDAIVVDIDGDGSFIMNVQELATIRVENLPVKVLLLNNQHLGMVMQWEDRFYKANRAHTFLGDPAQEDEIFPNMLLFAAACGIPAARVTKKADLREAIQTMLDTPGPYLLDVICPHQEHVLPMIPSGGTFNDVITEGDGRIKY

Brassica juncea [12] = assay: Herbicidal activity against Brassica juncea assessed as growth inhibition at 150 g ai/ha applied as post-emergence treatment under green house conditions measured 15 days post compound treatment; assay type: functional; conditions: 360 h, read-out: GI; summary of the method: as §1
Setaria viridis [13] = assay: Herbicidal activity against Setaria viridis (green foxtail) assessed as growth inhibition at 150 g ai/ha applied as post-emergence treatment under green house conditions measured 15 days post compound treatment; assay type: functional; conditions: 360 h, read-out: GI; summary of the method: as §3

CO/N=C(/C)c1cccc(Oc2nc(OC)cc(OC)n2)c1C(=O)OC [PYRIMINOBAC-METHYL]
inhibition of growth at 150 g/ha (Chenopodium album [1]): > 80% | inhibition of growth at 150 g/ha (Digitaria sanguinalis [2]): < 50% | inhibition of growth at 150 g/ha (Echinochloa crus-galli [3]): < 50% | inhibition of growth at 150 g/ha (Digitaria sanguinalis [4]): > 80% | inhibition of growth at 150 g/ha (Echinochloa crus-galli [5]): > 80% | inhibition of growth at 150 g/ha (Amaranthus retroflexus [6]): < 50% | inhibition of growth at 150 g/ha (Amaranthus retroflexus [7]): > 80% | inhibition of growth at 150 g/ha (Chenopodium album [8]): < 50% | inhibition of growth at 150 g/ha (Setaria viridis [9]): < 50% | inhibition of growth at 150 g/ha (Brassica juncea [10]): < 50% | Ki [11]: 49 µM

COc1cc(OC)nc(Oc2cccc3c(C)nn(Cc4cccc(F)c4)c(=O)c23)n1
inhibition of growth at 150 g/ha (Chenopodium album [1]): < 50% | inhibition of growth at 150 g/ha (Digitaria sanguinalis [2]): < 50% | inhibition of growth at 150 g/ha (Echinochloa crus-galli [3]): < 50% | inhibition of growth at 150 g/ha (Digitaria sanguinalis [4]): < 50% | inhibition of growth at 150 g/ha (Echinochloa crus-galli [5]): < 50% | inhibition of growth at 150 g/ha (Amaranthus retroflexus [6]): < 50% | inhibition of growth at 150 g/ha (Amaranthus retroflexus [7]): < 50% | inhibition of growth at 150 g/ha (Chenopodium album [8]): < 50% | inhibition of growth at 150 g/ha (Brassica juncea [12]): < 50% | inhibition of growth at 150 g/ha (Setaria viridis [9]): < 50% | inhibition of growth at 150 g/ha (Brassica juncea [10]): < 50% | Ki [11]: 1400 µM | inhibition of growth at 150 g/ha (Setaria viridis [13]): < 50%

CCc1ccc(C(=O)n2nc(C)c3cccc(Oc4nc(OC)cc(OC)n4)c3c2=O)cc1
inhibition of growth at 150 g/ha (Chenopodium album [1]): 50% | inhibition of growth at 150 g/ha (Digitaria sanguinalis [2]): < 50% | inhibition of growth at 150 g/ha (Echinochloa crus-galli [3]): < 50% | inhibition of growth at 150 g/ha (Digitaria sanguinalis [4]): < 50% | inhibition of growth at 150 g/ha (Echinochloa crus-galli [5]): 50% | inhibition of growth at 150 g/ha (Amaranthus retroflexus [6]): < 50% | inhibition of growth at 150 g/ha (Amaranthus retroflexus [7]): > 80% | inhibition of growth at 150 g/ha (Chenopodium album [8]): < 50% | inhibition of growth at 150 g/ha (Brassica juncea [12]): 50% | inhibition of growth at 150 g/ha (Setaria viridis [9]): < 50% | inhibition of growth at 150 g/ha (Brassica juncea [10]): < 50% | Ki [11]: 710 µM | inhibition of growth at 150 g/ha (Setaria viridis [13]): 50%

COc1cc(OC)nc(Oc2cccc3c(C)nn(Cc4ccccc4C)c(=O)c23)n1
inhibition of growth at 150 g/ha (Chenopodium album [1]): 50% | inhibition of growth at 150 g/ha (Digitaria sanguinalis [2]): < 50% | inhibition of growth at 150 g/ha (Echinochloa crus-galli [3]): < 50% | inhibition of growth at 150 g/ha (Digitaria sanguinalis [4]): < 50% | inhibition of growth at 150 g/ha (Echinochloa crus-galli [5]): < 50% | inhibition of growth at 150 g/ha (Amaranthus retroflexus [6]): < 50% | inhibition of growth at 150 g/ha (Amaranthus retroflexus [7]): > 80% | inhibition of growth at 150 g/ha (Chenopodium album [8]): < 50% | inhibition of growth at 150 g/ha (Brassica juncea [12]): 50% | inhibition of growth at 150 g/ha (Setaria viridis [9]): < 50% | inhibition of growth at 150 g/ha (Brassica juncea [10]): < 50% | Ki [11]: 262 µM | inhibition of growth at 150 g/ha (Setaria viridis [13]): 50%

CCCn1nc(C)c2cccc(Oc3nc(OC)cc(OC)n3)c2c1=O
inhibition of growth at 150 g/ha (Chenopodium album [1]): 50% | inhibition of growth at 150 g/ha (Digitaria sanguinalis [2]): < 50% | inhibition of growth at 150 g/ha (Echinochloa crus-galli [3]): < 50% | inhibition of growth at 150 g/ha (Digitaria sanguinalis [4]): 50% | inhibition of growth at 150 g/ha (Echinochloa crus-galli [5]): 50% | inhibition of growth at 150 g/ha (Amaranthus retroflexus [6]): < 50% | inhibition of growth at 150 g/ha (Amaranthus retroflexus [7]): > 80% | inhibition of growth at 150 g/ha (Chenopodium album [8]): < 50% | inhibition of growth at 150 g/ha (Brassica juncea [12]): 50% | inhibition of growth at 150 g/ha (Setaria viridis [9]): < 50% | inhibition of growth at 150 g/ha (Brassica juncea [10]): < 50% | Ki [11]: 1660 µM | inhibition of growth at 150 g/ha (Setaria viridis [13]): 50%

COc1cc(OC)nc(Oc2cccc3c(C)nn(Cc4c(F)cccc4F)c(=O)c23)n1
inhibition of growth at 150 g/ha (Chenopodium album [1]): < 50% | inhibition of growth at 150 g/ha (Digitaria sanguinalis [2]): < 50% | inhibition of growth at 150 g/ha (Echinochloa crus-galli [3]): < 50% | inhibition of growth at 150 g/ha (Digitaria sanguinalis [4]): < 50% | inhibition of growth at 150 g/ha (Echinochloa crus-galli [5]): < 50% | inhibition of growth at 150 g/ha (Amaranthus retroflexus [6]): < 50% | inhibition of growth at 150 g/ha (Amaranthus retroflexus [7]): < 50% | inhibition of growth at 150 g/ha (Chenopodium album [8]): < 50% | inhibition of growth at 150 g/ha (Brassica juncea [12]): < 50% | inhibition of growth at 150 g/ha (Setaria viridis [9]): < 50% | inhibition of growth at 150 g/ha (Brassica juncea [10]): < 50% | Ki [11]: 634 µM | inhibition of growth at 150 g/ha (Setaria viridis [13]): < 50%

COc1cc(OC)nc(Oc2cccc3c(C)n[nH]c(=O)c23)n1
inhibition of growth at 150 g/ha (Chenopodium album [1]): 50% | inhibition of growth at 150 g/ha (Digitaria sanguinalis [2]): < 50% | inhibition of growth at 150 g/ha (Echinochloa crus-galli [3]): < 50% | inhibition of growth at 150 g/ha (Digitaria sanguinalis [4]): > 80% | inhibition of growth at 150 g/ha (Echinochloa crus-galli [5]): > 80% | inhibition of growth at 150 g/ha (Amaranthus retroflexus [6]): < 50% | inhibition of growth at 150 g/ha (Amaranthus retroflexus [7]): > 80% | inhibition of growth at 150 g/ha (Chenopodium album [8]): < 50% | inhibition of growth at 150 g/ha (Brassica juncea [12]): < 50% | inhibition of growth at 150 g/ha (Setaria viridis [9]): < 50% | inhibition of growth at 150 g/ha (Brassica juncea [10]): < 50% | Ki [11]: 789 µM | inhibition of growth at 150 g/ha (Setaria viridis [13]): > 80%
